Test results: publication PMC3817326 (British Journal of Cancer, 2013)
Values belong to the compound of their own block, whether it stands above or below them.

Tests used:
[1] = tested on: caco-2 monolayers; experiment: Transwell permeability assay across caco-2 monolayers; format: in vitro ADME, human; details: compounds tested at 10 μM
Summary of the method: (§1)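 Caco-2 monolayers in transwells were used to measure apical-to-basal absorption (PappA–B) and basal-to-apical secretion (PappB–A). Efflux ratio was calculated as PappB–A/PappA–B. Runs were made with or without ABC transporter inhibitors (FTC for ABCG2, verapamil for ABCB1), with vinblastine as an ABCB1 reference substrate.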

[2] = tested on: caspase 3/7 activity in HCT-116 cells; experiment: Caspase 3/7 assay; format: cell-based, human; details: 24 h
Summary of the method: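 Treated cells were transferred to opaque plates and incubated 1 h with a luminogenic caspase 3/7 reagent. Luminescence on a microplate counter gave caspase 3/7 activity, normalised to protein content.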

[3] = tested on: A2780^AD cells, overexpressing ABCB1; experiment: Growth inhibition in doxorubicin-resistant A2780AD cells vs parental A2780; format: cell-based
[4] = tested on: Ki-67; details: after 5 days of treatment; ref Li et al, 2012; cited from earlier work
[5] = Metabolic stability in mouse S9 fractions; format: in vitro ADME; details: 60 min incubation with NADPH and mouse S9 fractions
[6] = Transwell permeability assay across caco-2 monolayers; format: in vitro ADME, human; details: human, Caco-2
Summary of the method: as §1

Permeability PappA–B across caco-2 cells [1]: poorly absorbed
Compound: CC(C)c1cnn2c(NCc3ccccc3)cc(NCCCCCCN)nc12 [BS-181]
Caspase 3/7 activity [2]: only at the highest concentration tested
Potency in A2780^AD cells compared with parental A2780 [3]: equipotent

Compound: CO[C@H]1C[C@@H]2CC[C@@H](C)[C@@](O)(O2)C(=O)C(=O)N2CCCC[C@H]2C(=O)O[C@H]([C@H](C)C[C@@H]2CC[C@@H](OCCO)[C@H](OC)C2)CC(=O)[C@H](C)/C=C(\C)[C@@H](O)[C@@H](OC)C(=O)[C@H](C)C[C@H](C)/C=C/C=C/C=C/1C [everolimus]
Decrease in Ki-67 [4]: 1.6 fold

Parent compound remaining [5]: < 10%
Compound: CC[C@H](CO)Nc1nc(NCc2ccccc2)c2ncn(C(C)C)c2n1 [roscovitine]

efflux ratio at 10 μM [6]: 8
Compound: CC[C@]1(O)C[C@@H]2CN(CCc3c([nH]c4ccccc34)[C@@](C(=O)OC)(c3cc4c(cc3OC)N(C)[C@H]3[C@@](O)(C(=O)OC)[C@H](OC(C)=O)[C@]5(CC)C=CCN6CC[C@]43[C@@H]65)C2)C1 [vinblastine]
